{"source": "paper PMC6148399", "about": "(SLAS discovery : advancing life sciences R & D, 2018)", "key": {"[1]": {"target": "T1, human IP6K2 (Homo sapiens, UniProt Q9UHH9)", "T1 sequence (Q9UHH9 1-426)": "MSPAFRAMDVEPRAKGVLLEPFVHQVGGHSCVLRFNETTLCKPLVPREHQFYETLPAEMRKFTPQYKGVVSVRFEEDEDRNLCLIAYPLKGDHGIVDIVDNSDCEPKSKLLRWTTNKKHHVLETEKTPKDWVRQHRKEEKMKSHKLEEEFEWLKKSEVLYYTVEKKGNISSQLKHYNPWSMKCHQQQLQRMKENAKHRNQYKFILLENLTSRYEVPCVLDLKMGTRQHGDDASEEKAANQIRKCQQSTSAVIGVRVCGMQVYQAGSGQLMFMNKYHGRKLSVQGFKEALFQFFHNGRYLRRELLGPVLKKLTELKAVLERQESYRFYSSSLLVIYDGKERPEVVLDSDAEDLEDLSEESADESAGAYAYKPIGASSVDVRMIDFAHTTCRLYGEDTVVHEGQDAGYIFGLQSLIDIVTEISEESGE", "assay": "IP6K2 TR-FRET assay for ADP detection", "format": "biochemical", "settings": "read-out: IC50 for IP6K2; TR-FRET Adapta, 400 nM IP6K2, 10 µM ATP, 10 µM InsP6", "outline": "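Buffer: 50 mM HEPES pH 7.5, 0.01% Brij-35, 10 mM MgCl2, 1 mM EGTA. Test compound (3-fold, 10-point dilutions) preincubated 10–20 min at room temperature with enzyme, then ATP/InsP6 added; 30 min reaction. Detection: 2 nM Eu-anti-ADP antibody, 12 nM ADP tracer, 10 mM EDTA (final), 30 min. 665/615 nm ratio; inhibition scaled DMSO-only (0%) to no-enzyme (100%); ~20% ATP turnover.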"}, "[2]": {"target": "IP6K1 (Homo sapiens, UniProt Q92551)", "sequence (Q92551 whole entry, species assumed)": "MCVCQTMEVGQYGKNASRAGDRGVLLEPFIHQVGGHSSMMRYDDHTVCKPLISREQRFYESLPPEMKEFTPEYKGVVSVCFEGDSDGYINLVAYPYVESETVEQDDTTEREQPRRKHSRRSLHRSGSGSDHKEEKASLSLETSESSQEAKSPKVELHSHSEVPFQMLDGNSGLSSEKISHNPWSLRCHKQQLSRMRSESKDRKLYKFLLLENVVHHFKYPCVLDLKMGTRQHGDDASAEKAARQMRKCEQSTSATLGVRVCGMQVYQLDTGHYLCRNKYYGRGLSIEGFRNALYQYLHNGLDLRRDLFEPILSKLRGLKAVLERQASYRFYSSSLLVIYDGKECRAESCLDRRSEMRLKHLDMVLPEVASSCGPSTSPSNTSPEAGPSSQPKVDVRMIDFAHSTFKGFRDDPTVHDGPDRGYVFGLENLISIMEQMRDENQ", "settings": "cited from earlier work"}}, "data": [{"smiles": "O=[N+]([O-])c1ccc(CNc2nc(NCc3cccc(C(F)(F)F)c3)nc3nc[nH]c23)cc1", "note": "[TNP, N2-(m-(trifluoromethyl)benzyl) N6-(p-nitrobenzyl)purine]", "values": [{"measurement": "IC50", "setting": "[1]", "result": 7360, "unit": "nM"}, {"measurement": "IC50", "setting": "[2]; read-out: IC50 previously reported for IP6K1", "result": 430, "unit": "nM"}, {"measurement": "Ki", "setting": "[2]; read-out: Ki previously reported for IP6K1", "result": 240, "unit": "nM"}]}]}
